Assay results as given in ChEMBL document CHEMBL1155412, “Novel powerful water-soluble lipid immunoadjuvants inducing mouse dendritic cell maturation and B cell proliferation using TLR2 pathway” (Bioorg Med Chem Lett, 2010).
Active and inactive are the calls of the source. The calls are words filed in the database; no cut-off is given here.

What was measured:
[1] = target: Toll-like receptor 2 (Mus musculus) (UniProt Q9QUN7); assay: Induction of TLR2-mediated mouse D1 dendritic cells maturation assessed as expression of CD54 and CD86 activation markers at 0.5 ug/ml after 24 hrs by flow cytometry in the presence of antagonist anti-TLR2 antibody treated 25 mins after anti-TLR2 antibody challenge
[2] = target: Toll-like receptor 2 (Mus musculus) (UniProt Q9QUN7); assay: Induction of TLR2-mediated mouse spleen B cells proliferation assessed as [3H]thymidin uptake at 0.02 ug/ml after 72 hrs
Outline: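 Purified mouse spleen B cells cultured with analogs at indicated concentrations for 72 h; proliferation by [3H]-thymidine uptake. Stimulation index = mean cpm stimulated / mean cpm unstimulated; mean SI ± SD of three independent experiments, each in triplicate.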

[3] = target: Toll-like receptor 2 (Mus musculus) (UniProt Q9QUN7); assay: Induction of TLR2-mediated mouse D1 dendritic cells maturation assessed as expression of CD54 and CD86 activation markers at 0.5 ug/ml to 5 ug/ml after 24 hrs by flow cytometry in the presence of polymyxin B; assay type: cell-based
[4] = target: Toll-like receptor 2 (Mus musculus) (UniProt Q9QUN7); assay: Induction of TLR2-mediated mouse spleen B cells proliferation assessed as [3H]thymidin uptake at 0.16 ug/ml after 72 hrs in the presence of antagonist anti-TLR2 antibody treated 25 mins after anti-TLR2 antibody challenge; assay type: functional, tissue-based

Chain of Toll-like receptor 2 (Mus musculus) (Q9QUN7 whole entry): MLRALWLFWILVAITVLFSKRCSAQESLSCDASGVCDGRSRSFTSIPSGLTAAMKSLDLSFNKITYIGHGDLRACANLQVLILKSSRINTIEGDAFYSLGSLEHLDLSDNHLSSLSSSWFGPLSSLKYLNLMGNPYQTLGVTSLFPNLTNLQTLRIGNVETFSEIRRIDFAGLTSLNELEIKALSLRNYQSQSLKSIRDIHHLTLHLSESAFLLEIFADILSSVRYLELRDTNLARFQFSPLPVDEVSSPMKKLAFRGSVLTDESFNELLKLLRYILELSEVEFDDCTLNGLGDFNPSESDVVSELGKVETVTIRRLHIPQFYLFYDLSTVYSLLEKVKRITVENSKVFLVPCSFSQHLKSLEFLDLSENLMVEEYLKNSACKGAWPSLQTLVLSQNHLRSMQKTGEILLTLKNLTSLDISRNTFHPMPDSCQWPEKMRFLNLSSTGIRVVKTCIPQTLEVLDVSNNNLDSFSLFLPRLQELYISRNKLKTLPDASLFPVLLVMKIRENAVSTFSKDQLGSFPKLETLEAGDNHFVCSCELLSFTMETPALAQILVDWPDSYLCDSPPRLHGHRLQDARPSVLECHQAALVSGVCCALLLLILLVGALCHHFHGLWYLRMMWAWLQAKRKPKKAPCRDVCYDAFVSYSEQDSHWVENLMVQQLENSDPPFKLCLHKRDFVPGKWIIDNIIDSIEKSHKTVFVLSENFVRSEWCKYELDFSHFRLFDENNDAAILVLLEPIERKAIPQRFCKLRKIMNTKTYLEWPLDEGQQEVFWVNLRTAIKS

Structure (SMILES)	Activity [1]	Activity [2]	Activity [3]	Activity [4]
CCCCCCCCCCCCCCCC(=O)OC[C@H](CSC[C@H](N)C(=O)N[C@@H](C)C(=O)NCC(=O)NCCSSCCNC(=O)CNC(=O)OCCOCCOCCOCCOCCOCCOCCOCCOCCOCCOCCOCCOCCOCCOCCOCCOCCOCCOCCOCCOCCOCCOCCOCCOCCOCCOCCOCCOCCOCCOCCOCCOCCOCCOCCOCCOCCOCCOCCOCCOCCOCCOCCOCCO)OC(=O)CCCCCCCCCCCCCCC	inactive	Active	Active	inactive
CCCCCCCCCCCCCCCC(=O)OC[C@H](CSC[C@H](NC(=O)COCCOCCOCCOCCOCCOCCOCCOCCOCCOCCOCCOCCOCCOCCOCCOCCOCCOCCOCCOCCOCCOCCOCCOCCOCCOCCOCCOCCOCCOCCOCCOCCOCCOCCOCCOCCOCCOCCOCCOCCOCCOCCOCCOCCOC)C(=O)N[C@@H](C)C(=O)NCC(=O)O)OC(=O)CCCCCCCCCCCCCCC	inactive	Active	Active	inactive
CCCCCCCCCCCCCCCC(=O)N[C@@H](CSC[C@@H](COC(=O)CCCCCCCCCCCCCCC)OC(=O)CCCCCCCCCCCCCCC)C(=O)N[C@@H](C)C(=O)NCC(=O)NCCOCCOCCOCCOCCOCCOCCOCCOCCOCCOCCOCCOCCOCCOCCOCCOCCOCCOCCOCCOCCOCCOCCOCCOCCOCCOCCOCCOCCOCCOCCOCCOCCOCCOCCOCCOCCOCCOCCOCCOCCOCCOCCOCCOCCOC	inactive	Active	Active	inactive
CCCCCCCCCCCCCCCC(=O)OC[C@H](CSC[C@H](N)C(=O)N[C@@H](C)C(=O)NCC(=O)NCCOCCOCCOCCOCCOCCOCCOCCOCCOCCOCCOCCOCCOCCOCCOCCOCCOCCOCCOCCOCCOCCOCCOCCOCCOCCOCCOCCOCCOCCOCCOCCOCCOCCOCCOCCOCCOCCOCCOCCOCCOCCOCCOCCOCCOC)OC(=O)CCCCCCCCCCCCCCC	inactive	Active	Active	inactive
